Rows were chosen to be rich in hits. Some 2.6% of all compounds tested hit in one or more screens of this group.
FGF22 binding: FGF22 (human) thermal shift binding. Q9HCT0. activity (Tm shift, normalised), % at 9.99 µM. recombinant FGF22 thermal shift, SYPRO orange fluorescence; percent of sucrose octasulfate shift, DMSO zero. 340,000 compounds, 1.5% hits. AID 651658;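 active = mean Tm shift, scaled 0 neutral to 100 positive control, at about 1.3% or above, every replicate too, limit read from the data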
Target sequence (Q9HCT0 whole entry, looked up): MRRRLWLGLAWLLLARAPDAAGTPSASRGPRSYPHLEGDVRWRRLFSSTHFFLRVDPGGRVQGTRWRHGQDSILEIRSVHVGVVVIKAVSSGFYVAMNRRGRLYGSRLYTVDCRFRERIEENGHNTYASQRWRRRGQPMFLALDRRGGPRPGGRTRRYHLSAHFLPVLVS
UCH37 DUB inh: inhibitors of human deubiquitinating enzyme UCH37; Q9Y5K5; purified proteasome/UCH37, Ub-AMC cleavage fluorescence; inhibition, % (no concentration beside the values); 330,000 compounds, 0.33% hits; AID 588478;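 active = mean inhibition over replicate wells above about 20%, limit read from the data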;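 also: 0% = compound-free wells with enzyme and 100% = wells lacking proteasome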
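system = Proteasome-associated human UCH37 deubiquitinase | amount = 0.15 nM proteasome as dispensed | medium = pH 7.4 Tris-HCl (50 mM) with ovalbumin, ATP-MgCl2, DTT | incubation = 30 min preincubation with enzyme, 25 min cleavage at room temperature | detection = AMC fluorescence 355/460 nm | read-out basis = percent inhibition | controls = no-proteasome and no-compound wells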
NSD2 HMT inh: NSD2 (human) methyltransferase inhibition; O96028; inhibition, % at 12.5 µM; 310,000 compounds, 0.54% hits; NSD2 peptide methylation, AlphaScreen, 120 min; in the data active = inhibition above about 50%
SIRT5 block: inhibitors of human sirtuin-5 desuccinylase | 330,000 compounds, 1.1% hits | Purified SirT5, succinyl-peptide AMC, trypsin-coupled fluorescence | inhibition, % at 15 µM; in the data active = inhibition above about 15%
Casp6 inh: inhibitors of human caspase-6; P55212; purified caspase-6, Z-VEID-R110 cleavage fluorescence; inhibition, % at 12.5 µM; 350,000 compounds, 0.53% hits; AID 686996;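 active = mean inhibition across replicates at least about 35%, with every replicate also reaching that limit, limit read from the data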;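 also: 0% = median of neutral control wells and 100% = no fluorescence left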
Target sequence (P55212 24-179 limits assumed): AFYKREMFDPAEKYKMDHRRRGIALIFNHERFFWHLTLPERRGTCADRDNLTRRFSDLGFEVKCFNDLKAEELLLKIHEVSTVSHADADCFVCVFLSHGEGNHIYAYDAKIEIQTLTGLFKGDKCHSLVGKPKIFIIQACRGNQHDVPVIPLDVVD
Target sequence (P55212 194-293 limits assumed): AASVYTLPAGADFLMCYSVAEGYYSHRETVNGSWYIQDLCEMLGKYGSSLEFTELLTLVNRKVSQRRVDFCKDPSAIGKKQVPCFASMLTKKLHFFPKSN
The depositor's hits bear a star; · = no result shown.

SMILES	FGF22 binding	UCH37 DUB inh	NSD2 HMT inh	SIRT5 block	Casp6 inh
CC12CC(c3ccccc3O1)C(/C(N)=N/NC(=O)c1ccc(F)cc1)C(=O)N2 (stereo not drawn)	1	-1	·	16*	-1
Cc1cc(C)c(C(=O)COC(=O)c2cccnc2Cl)c(C)c1	43*	4	-9	-4	0
O=C(O)c1ccc(Cn2cnc3sc4c(c3c2=O)CCCC4)cc1	43*	1	-3	-1	2
C=C(C)C(=O)Nc1cccc(C2=NOC3(C2)C[C@H](C(N)=O)N(C(=O)c2ccccc2C(=O)c2ccccc2)C3)c1 (stereo partly drawn)	0	3	·	2	63*
COc1cc(C(=O)OC(C)C(=O)NC2CCCCC2C)c([N+](=O)[O-])cc1OC (stereo not drawn)	0	4	1	0	-1
NS(=O)(=O)c1ccc(NCC2COc3ccccc3O2)c([N+](=O)[O-])c1 (stereo not drawn)	43*	3	-1	0	2
O=C(N/N=C/c1cccc2ccccc12)c1cccs1	0	·	1	18*	2
CO[C@H]1CN(C)C(=O)c2ccc(NS(C)(=O)=O)cc2OC[C@@H](C)N(C(=O)C2CCOCC2)C[C@H]1C	0	·	·	6	0
CN(C)Cc1cn(CC[C@@H]2CC[C@H](N)[C@H](CO)O2)nn1	0	·	·	21*	0
O=C(NCc1ccc2c(c1)OCO2)C(=O)NCC1OCCN1S(=O)(=O)c1ccc(Br)cc1 (stereo not drawn)	0	3	0	2	0
CCCC#Cc1ccc2c(c1)O[C@H](CN(C)C(=O)c1ccccc1F)[C@@H](C)CN([C@@H](C)CO)S2(=O)=O	-1	·	·	19*	0
Cc1ccc(NC(=O)C2C3C=CC4(O3)C2C(=O)N(CCCN2CCCC(C)C2)C4C(=O)NC2CCCCC2)cc1 (stereo not drawn)	0	1	1	17*	-7
O=C1NC(=O)C(Cc2ccccc2)(c2ccccc2)N1 (stereo not drawn)	0	2	12	·	-4
Cc1ccc2c(c1)nc(-n1nc(C)cc1C)c1nnnn12	43*	7	-1	1	-2
CSc1ccc(C=NNc2ccc(Cl)c(C(=O)O)c2)cc1	·	7	·	·	·
CC1(C)Cc2ccccc2C(C(Cc2ccccc2)C(N)=O)=N1 (stereo not drawn)	43*	2	·	-1	5
COc1ccc(NC(=O)CC2C(=O)N(Cc3cccs3)C(=S)N2C(C)C)cc1 (stereo not drawn)	0	5	-2	31*	4
C[C@@H]1CCCCO[C@@H](CN(C)C(=O)C2CCCCC2)[C@@H](C)CN([C@@H](C)CO)C(=O)c2cc(NC(=O)C3CCCCC3)ccc2O1	-1	·	·	-5	1
COc1ccccc1OCC(=O)NCC1CCCN(C(=O)c2ccccc2C(C)=O)C1 (stereo not drawn)	0	2	1	17*	2
O=C(CNC(=O)c1ccccc1Br)N/N=C/c1cc(Br)ccc1O	44*	·	-3	-4	-2
Cc1onc(-c2ccc(Cl)cc2Cl)c1-c1csc(N/N=C/c2ccccc2Cl)n1	0	·	-1	·	38*
COc1ccc(NC(=O)c2cc(C3CC3)nc3c2cnn3C(C)C)cc1OC	0	-2	·	16*	3
CCCN1CCC(NC(=O)Nc2ccc(Br)cc2)CC1	0	6	2	-6	-17
O=S(=O)(c1ccc(Cl)cc1)c1snnc1-c1ccccc1	·	-2	-2	·	·
CCOc1ccccc1C(C(=O)NCCOC)N(CCOC)C(=O)Cn1nnc2ccccc21 (stereo not drawn)	0	0	2	-2	0
SMILES	FGF22 binding	UCH37 DUB inh	NSD2 HMT inh	SIRT5 block	Casp6 inh
Cc1ccccc1-c1cnc2c(c1)C(=O)N([C@H](C)CO)C[C@@H](C)[C@@H](CN(C)Cc1ccncc1)O2	0	·	·	3	21
C[C@@H]1CN([C@H](C)CO)S(=O)(=O)c2ccc(-c3cccc(C#N)c3)cc2O[C@@H]1CN(C)C(=O)c1cccnc1	0	·	·	5	2
NC(Cc1ccc([N+](=O)[O-])cc1)=NOC(=O)CC1CCCCC1	·	3	·	·	·
O=C(NCCc1ccccc1)c1cc(S(=O)(=O)N2CCOCC2)ccc1F	·	0	·	·	·
O=C1CC(N2CCSCC2)C(=O)N1c1cccc(Cl)c1 (stereo not drawn)	0	2	1	-5	44*
Cc1ccc2cc(CN(Cc3ccc(F)cc3)Cc3nnnn3C3CCCC3)c(=O)[nH]c2c1	0	2	-1	29*	4

Screening results deposited in PubChem BioAssay by several laboratories.
